Sampled rows, rich in hits. Any-hit rate of the full collection: about 2.9%.
SIAE inh: inhibitors of human sialic acid acetylesterase SIAE | Q9HAT2 | actives 0.69% (n = 370,000) | SIAE FP-Rh probe binding, fluorescence polarization | inhibition, % at 9.66 µM;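 active = inhibition above a cutoff: mean of compounds within the control limits plus 3 SD of those, cut at about 17% in these data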
ABHD4 inh: ABHD4 (mouse) inhibition, primary FP screen. AID 720543. purified mABHD4, FP-Rh probe fluorescence polarization. Q8VD66. actives 0.54% (n = 370,000). inhibition, % at 8.92 µM;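 active = inhibition exceeding the mean over every tested compound plus 3 SD, cut at about 30% in these data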
Target sequence (Q8VD66 whole entry, looked up): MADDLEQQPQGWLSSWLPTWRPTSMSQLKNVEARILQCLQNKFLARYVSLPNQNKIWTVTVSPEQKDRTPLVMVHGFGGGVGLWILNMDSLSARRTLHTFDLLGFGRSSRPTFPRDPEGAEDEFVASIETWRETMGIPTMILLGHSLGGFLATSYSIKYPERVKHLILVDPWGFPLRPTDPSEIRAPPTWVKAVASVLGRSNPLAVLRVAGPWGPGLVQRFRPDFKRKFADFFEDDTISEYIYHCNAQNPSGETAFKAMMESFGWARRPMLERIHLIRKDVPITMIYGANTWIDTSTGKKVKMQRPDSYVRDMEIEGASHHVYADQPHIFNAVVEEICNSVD
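Test system: mouse ABHD4 enzyme, wild type. Reagent: FP-Rh fluorescent activity-based probe, added after compound pre-incubation. Timing: pre-incubation 45 min, probe exposure 60 min, at 25 °C. Technique: FP readout, ex 525 nm / em 598 nm. Benchmarks: high control S159A mutant with DMSO, low control median of compound wells.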
TCR CD3 inh: inhibitors of human TCR-CD3 interaction | inhibition, % at 9.4 µM | AID 651800 | TAMRA-labeled TCR probe fluorescence, biochemical | actives 0.37% (n = 360,000);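 also: recombinant mutant TCR 2C K166C tagged with TAMRA read by polarization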
PRMT1 inh: PRMT1 (human) inhibition, primary screen | Q99873 | actives 1.3% (n = 370,000) | AID 652257 | recombinant PRMT1, activity-based probe fluorescence polarization | inhibition, % at 2.79 µM;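 active = inhibition above about 21% made by adding two undisclosed values, limit read from the data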
Target sequence (Q99873 whole entry, looked up): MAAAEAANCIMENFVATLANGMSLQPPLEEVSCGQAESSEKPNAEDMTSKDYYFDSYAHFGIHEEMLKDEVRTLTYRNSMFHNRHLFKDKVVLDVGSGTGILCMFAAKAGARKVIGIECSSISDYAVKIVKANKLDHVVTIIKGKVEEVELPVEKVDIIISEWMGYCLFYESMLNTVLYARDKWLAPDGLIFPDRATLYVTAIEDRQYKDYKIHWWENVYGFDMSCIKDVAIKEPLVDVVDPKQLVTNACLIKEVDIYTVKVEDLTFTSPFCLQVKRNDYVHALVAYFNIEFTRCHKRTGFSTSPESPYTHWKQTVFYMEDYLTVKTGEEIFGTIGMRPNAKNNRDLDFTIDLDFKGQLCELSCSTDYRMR
PAD4 inh: PAD4 (human) enzyme inhibition; Q9UM07; recombinant PAD4, RCA probe fluorescence polarization; inhibition, % at 6.36 µM; actives 0.41% (n = 330,000);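 active = percent inhibition above a cutoff equal to the mean of all tested compounds plus 3 SD, cut at about 15% in these data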
HTRA1 inh: inhibitors of human serine peptidase HTRA1. Q92743. recombinant HTRA1, FP-rhodamine activity-based probe, fluorescence polarization. inhibition, % at 5.96 µM. AID 504803. actives 0.5% (n = 340,000); in the data active = inhibition above about 36%
HTRA1 conf: HTRA1 (human) inhibition, confirmation; shares compounds with HTRA1 inh; actives 66% (n = 1,600); AID 540248; recombinant HTRA1, FP-rhodamine activity-based probe, fluorescence polarization; inhibition, % at 5.96 µM;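 active = mean inhibition over three repeats above a set limit taken from the earlier primary screen, cut at about 37% in these data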;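 also: inhibitors block probe binding so polarization drops and inhibition rises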
BSA TAMRA ctr: interferes with TAMRA-BSA probe, flagging TCR-CD3 hits | shares compounds with TCR CD3 inh | TAMRA-labeled BSA probe fluorescence counterscreen | inhibition, % at 9.4 µM | actives 10% (n = 1,200); in the data active = inhibition above about 23%
TCR-CD3 conf: confirmation of human TCR-CD3 interaction inhibitors; shares compounds with TCR CD3 inh; TAMRA-labeled TCR probe fluorescence binding assay; inhibition, % at 9.4 µM; actives 48% (n = 1,200); AID 652036
PRMT1 confirm: confirmation of human PRMT1 inhibitors. shares compounds with PRMT1 inh. recombinant His-PRMT1, activity-based probe fluorescence polarization. inhibition, % at 2.79 µM. actives 42% (n = 3,300);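 active = mean inhibition across replicates above the hit cutoff derived for the earlier primary screen, cut at about 22% in these data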
mABHD4 conf: ABHD4 (mouse) inhibition, FP confirmation | shares compounds with ABHD4 inh | inhibition, % at 8.92 µM | actives 55% (n = 1,800) | purified mABHD4, FP-Rh probe fluorescence polarization;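 active = mean inhibition across replicates above the hit cutoff set in the primary screen, cut at about 30% in these data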
SIAE inh conf: human SIAE inhibition, confirmation. actives 13% (n = 2,300). shares compounds with SIAE inh. inhibition, % at 9.66 µM. SIAE FP-Rh activity-based probe, fluorescence polarization;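 active = mean inhibition of the replicates above the hit cutoff set in the primary screen, cut at about 17% in these data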;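 also: inhibitors lower polarization as more probe stays unbound to SIAE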
Each line names hits and unclear results; the compound was inactive in the other large screens (follow-up assays come after a bar, where shown). Rule as the data show it, unless noted: active = inhibition above about 19%; inactive = the rest.

O=C1C=C(O)c2c(O)cc(O)c(O)c2C1=O	SIAE inh 50.6, ABHD4 inh 84.0, TCR CD3 inh 63.5, PRMT1 inh 46.7, HTRA1 inh 77.8 | HTRA1 conf 55.9 | BSA TAMRA ctr inactive | TCR-CD3 conf 64.2 | mABHD4 conf 56.9 | SIAE inh conf inactive
O=C(O)[C@@H]1[C@H]2C[C@H]3c4[nH]c5ccccc5c4CCN3C[C@@H]2CC[C@@H]1O	SIAE inh 24.4, ABHD4 inh 39.2, TCR CD3 inh 45.6, HTRA1 inh 45.5 | HTRA1 conf inactive | BSA TAMRA ctr inactive | TCR-CD3 conf inactive | mABHD4 conf 31.7 | SIAE inh conf inactive
CCCCCCCCN1C(=O)[C@@H](CC(=O)NCc2cccc(C(F)(F)F)c2)C[C@@]2(C(=O)OC)C1=C[C@H](COCc1ccccc1)O[C@@H]2C	none (no result: TCR CD3 inh, PAD4 inh, HTRA1 inh)
COc1ccc(S(=O)(=O)/N=C2/NC(=O)/C(=C\c3cc(OC)c(OC)cc3[N+](=O)[O-])S2)cc1	none
CC(C)[C@H](NC(=O)c1ccco1)C(=O)N1CCC[C@H]1C(=O)NCc1ccccc1	none (no result: PAD4 inh, HTRA1 inh)
CC(C)C[C@@H]1COc2cc(Br)ccc2S(=O)(=O)N1Cc1cn(Cc2ccccc2)nn1	none (no result: TCR CD3 inh, PAD4 inh, HTRA1 inh)
C/C(CC(=O)N1CCCC1)=N\NC(=O)c1cc2ccccc2cc1O	SIAE inh 17.1, ABHD4 inh 36.2, HTRA1 inh 47.6 | HTRA1 conf inactive | mABHD4 conf inactive | SIAE inh conf inactive
C=CCn1cc(/C=N/Nc2nc3ccccc3[nH]2)c2ccccc21	SIAE inh 56.1, HTRA1 inh 40.7 | HTRA1 conf 42.5 | SIAE inh conf 53.1
Cc1ccc(SC2=C(Sc3ccc(C)cc3)C(=O)c3ccccc3C2=O)cc1	none
CCCCOCCCNC(=O)C[C@H]1C(=O)N(Cc2ccc(OC)cc2)C2=CCCC[C@@]21C(=O)OCC	none (no result: TCR CD3 inh, PAD4 inh, HTRA1 inh)
C/C(=N\NC(=O)c1cc(O)ccc1O)c1cccc(NC(=O)c2ccc(Cl)cc2)c1	SIAE inh 25.9, ABHD4 inh 56.9, TCR CD3 inh 45.8, HTRA1 inh 43.9 | HTRA1 conf inactive | BSA TAMRA ctr inactive | TCR-CD3 conf inactive | mABHD4 conf 42.1 | SIAE inh conf inactive
CN(CC(=O)Nc1ccc(F)cc1)C(=O)c1cc(-c2cccs2)nn1-c1ccccc1	none (no result: PAD4 inh)
Oc1ccc(/C=N/Nc2ccc(Cl)nn2)c(O)c1O	SIAE inh 22.6, ABHD4 inh 39.6, TCR CD3 inh 56.2, PRMT1 inh 57.6, HTRA1 inh 57.3 | HTRA1 conf 40.5 | BSA TAMRA ctr inactive | TCR-CD3 conf 55.5 | mABHD4 conf 81.3 | SIAE inh conf inactive
Cc1ccc(S(=O)(=O)Nc2nc3ccccc3nc2NCc2ccco2)cc1	SIAE inh 22.8, ABHD4 inh 54.8, TCR CD3 inh 67.0, PRMT1 inh 33.3, HTRA1 inh 43.4 | HTRA1 conf inactive | BSA TAMRA ctr inactive | TCR-CD3 conf inactive | PRMT1 confirm inactive | mABHD4 conf inactive | SIAE inh conf inactive
CC(C)(C)N(NC(=O)Nc1cccc(F)c1)C(=O)c1ccccc1Cl	none (no result: TCR CD3 inh, PAD4 inh, HTRA1 inh)
O=C(NCc1ccccn1)C1Nc2ccc(OC(F)(F)F)cc2C2C=CCC12 (stereo not given)	SIAE inh 17.4, ABHD4 inh 48.0, PRMT1 inh 33.5, HTRA1 inh 42.9 | HTRA1 conf inactive | PRMT1 confirm inactive | mABHD4 conf inactive | SIAE inh conf inactive
Cc1ccc(C(C)C)c(OCc2ccc(C(=O)N/N=C/c3cccc(O)c3O)cc2)c1	SIAE inh 27.9, HTRA1 inh 83.4 | HTRA1 conf 78.4 | SIAE inh conf inactive
O=C(O)/C=C\C(=O)Nc1ccc(N2CCN(c3ccc(Cl)c(Cl)c3)CC2)cc1	SIAE inh 26.6, ABHD4 inh 39.1, TCR CD3 inh 30.1, HTRA1 inh 56.8 | HTRA1 conf inactive | BSA TAMRA ctr inactive | TCR-CD3 conf inactive | mABHD4 conf inactive | SIAE inh conf inactive
C=CCN1C(=O)[C@@H](CC(=O)NCc2cccc3ccccc23)[C@]2(C(=O)OCC)CCCCC/C=C/12	none (no result: TCR CD3 inh, PAD4 inh, HTRA1 inh)
CCN(CC)Cc1cc(Nc2c3ccccc3nc3c4ccccc4n(C)c23)cc(CN(CC)CC)c1O	SIAE inh 17.5, ABHD4 inh 33.3, PRMT1 inh 44.6, HTRA1 inh 38.0 (no result: PAD4 inh) | HTRA1 conf inactive | SIAE inh conf inactive
Cc1ccc(C(C)C)c(OCc2ccc(C(=O)N/N=C/c3ccc(O)c(O)c3)cc2)c1	SIAE inh 25.8, HTRA1 inh 63.2 | HTRA1 conf 55.9 | SIAE inh conf inactive
CC(C)N(C)NC(=S)Nc1ccccc1	none
CC(C)CCN(C)C1CCN(C(=O)Nc2ccc3c(c2)OCO3)CC1	none (no result: TCR CD3 inh, PAD4 inh, HTRA1 inh)
O=C(O)/C=C\C(=O)Nc1ccc(N2CCN(c3ccc(Cl)cc3)CC2)cc1	SIAE inh 27.6, ABHD4 inh 33.1, TCR CD3 inh 21.2, HTRA1 inh 43.7 | HTRA1 conf inactive | BSA TAMRA ctr inactive | TCR-CD3 conf inactive | mABHD4 conf inactive | SIAE inh conf inactive
O=C(O)/C=C\C(=O)Nc1ccc(N2CCN(c3cccc(Cl)c3)CC2)cc1	SIAE inh 25.5, ABHD4 inh 41.7, TCR CD3 inh 21.0, HTRA1 inh 52.2 | HTRA1 conf 40.2 | BSA TAMRA ctr inactive | TCR-CD3 conf inactive | mABHD4 conf inactive | SIAE inh conf inactive
COC(=O)N1C[C@H](OC)[C@H]2C[C@@H]1c1ccccc1O2	none (no result: PAD4 inh, HTRA1 inh)
C[C@@H]1CN([C@@H](C)CN(C)C)C(=O)c2cc(NC(=O)Nc3ccccc3)ccc2O[C@@H](C)CCCCO[C@H]1CN(C)S(=O)(=O)c1ccc(F)cc1	none (no result: TCR CD3 inh, PAD4 inh, HTRA1 inh)
CC(C)(C)OC(=O)NCCCCC1=CC2=CC(=O)C(C)(OC(=O)c3ccco3)C(=O)C2=CO1 (stereo not given)	none (no result: SIAE inh, ABHD4 inh, TCR CD3 inh, PRMT1 inh, HTRA1 inh)
CCN(Cc1ccc2c(c1)OCO2)C(=O)CSc1ncnc2sccc12	none
CN1CCCCC(NC(=O)c2c(F)cccc2F)C1=O (stereo not given)	none (no result: PAD4 inh, HTRA1 inh)
Cc1ccc(-n2c(O)c(/C=N/Nc3ccc(S(=O)(=O)N4CCOCC4)cc3[N+](=O)[O-])c3ccccc3c2=O)c(C)c1	SIAE inh 20.9, HTRA1 inh 48.0 | HTRA1 conf 156.3 | SIAE inh conf inactive
O=C(N/N=C/c1ccc(O)c(O)c1)c1ccc(CSc2cccc3cccnc23)cc1	SIAE inh 41.5, HTRA1 inh 56.8 | HTRA1 conf 85.0 | SIAE inh conf inactive
